ChEMBL document CHEMBL1649438, “Activities of ceftobiprole and other cephalosporins against extracellular and intracellular (THP-1 macrophages and keratinocytes) forms of methicillin-susceptible and methicillin-resistant Staphylococcus aureus” (Antimicrob Agents Chemother, 2009)
Converted amounts (≈) assume the structure as drawn.

What was measured:
[1] = tested on: Staphylococcus aureus; experiment: Antimicrobial activity against methicillin-susceptible Staphylococcus aureus ATCC 25923 infected in human keratinocytes assessed as bacterial count per mg of cell protein at low extracellular compound concentration after 24 hrs; assay type: functional
Procedure, shortened: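 Primary human skin keratinocytes were grown in defined keratinocyte serum-free medium and infected with S. aureus to 1.5 × 10^6 to 3.0 × 10^6 CFU/mg cell protein. Cells were exposed 24 h to increasing extracellular concentrations. Response was the log10 CFU change from the postphagocytosis inoculum, fitted by a Hill equation with slope 1. Cs is the concentration giving CFU equal to the original inoculum, found by graphical interpolation.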

[2] = tested on: Staphylococcus aureus; experiment: Antimicrobial activity against hospital-acquired vancomycin-intermediate Staphylococcus aureus NRS18 infected in human THP-1 cells assessed as bacterial count per mg of cell protein at high extracellular compound concentration after 24 hrs; assay type: functional
Procedure, shortened: (§1)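 Human THP-1 macrophage-like cells were infected with S. aureus to a postphagocytosis inoculum of 1.5 × 10^6 to 3.0 × 10^6 CFU/mg cell protein. Cells were then exposed 24 h to increasing extracellular antibiotic concentrations. Response was the log10 CFU change per mg protein from the postphagocytosis inoculum, n = 3. A Hill function was fitted on log-transformed axes. E0 and Emax were extrapolated to infinitely low and high concentrations. Cs was read by graphical interpolation. Concentrations were expressed as multiples of the broth MIC at pH 5.5 or pH 7.4.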

[3] = tested on: Staphylococcus aureus; experiment: Antimicrobial activity against hospital-acquired vancomycin-intermediate Staphylococcus aureus NRS18 infected in human THP-1 cells assessed as bacterial count per mg of cell protein at low extracellular compound concentration after 24 hrs; assay type: functional; procedure, shortened: as §1
[4] = tested on: Staphylococcus aureus; experiment: Antimicrobial activity against Panton-valentine leucocidin-positive community-acquired methicillin-resistant Staphylococcus aureus STA 44 infected in human THP-1 cells assessed as change in bacterial count after 24 hrs at pH 5.5; assay type: functional, organism-based; settings: STA 44, THP-1, 24 h
Procedure, shortened: (§2)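 THP-1 human macrophages infected with S. aureus (postphagocytosis inoculum 1.5 × 10^6 to 3.0 × 10^6 CFU/mg cell protein), then incubated 24 h with increasing extracellular antibiotic concentrations. Change in log10 CFU/mg cell protein from the postphagocytosis inoculum, n = 3. Hill function fitted on log-transformed data. Low-concentration value (E0) and high-concentration value (Emax) are extrapolated. Where a pH is given, concentrations are expressed as multiples of the broth MIC at that pH.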

[5] = tested on: Staphylococcus aureus; experiment: Antimicrobial activity against Panton-valentine leucocidin-positive community-acquired methicillin-resistant Staphylococcus aureus STA 44 infected in human THP-1 cells assessed as bacterial count per mg of cell protein at high extracellular compound concentration after 24 hrs; assay type: functional; procedure, shortened: as §2
[6] = tested on: Staphylococcus aureus; experiment: Antimicrobial activity against Panton-valentine leucocidin-positive community-acquired methicillin-resistant Staphylococcus aureus isolate MEH2225605 infected in human THP-1 cells assessed as change in bacterial count after 24 hrs at pH 5.5; assay type: functional, organism-based; settings: isolate MEH2225605, THP-1, 24 h; procedure, shortened: as §2
[7] = tested on: Staphylococcus aureus; experiment: Antimicrobial activity against hospital-acquired methicillin-resistant Staphylococcus aureus ATCC 33591 infected in human THP-1 cells assessed as change in bacterial count after 24 hrs at pH 7.4; assay type: functional, organism-based; settings: ATCC 33591, THP-1, 24 h
Procedure, shortened: (§3)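 THP-1 macrophages infected as described previously, with a postphagocytosis inoculum of 1.5 × 10⁶ to 3.0 × 10⁶ CFU/mg cell protein. Cells were exposed 24 h to increasing extracellular antibiotic concentrations. Response is the change in log10 CFU/mg protein from the inoculum (n = 3), fitted to a Hill function. E0 and Emax were extrapolated to infinitely low and high concentrations. EC50 and static concentration (graphical interpolation) are expressed as multiples of the broth MIC at pH 5.5 or 7.4.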

[8] = tested on: Staphylococcus aureus; experiment: Antimicrobial activity against methicillin-susceptible Staphylococcus aureus ATCC 11632 infected in human THP-1 cells assessed as bacterial count per mg of cell protein at high extracellular compound concentration after 24 hrs at pH 5.5; assay type: functional; procedure, shortened: as §1
[9] = tested on: Staphylococcus aureus; experiment: Antimicrobial activity against hospital-acquired vancomycin-intermediate Staphylococcus aureus NRS18 infected in human THP-1 cells assessed as change in bacterial count after 24 hrs at pH 5.5; assay type: functional, organism-based; settings: NRS18, THP-1, 24 h; procedure, shortened: as §3
[10] = tested on: Staphylococcus aureus; experiment: Antimicrobial activity against methicillin-resistant Staphylococcus aureus ATCC 33591 infected in human keratinocytes assessed as bacterial count per mg of cell protein at low extracellular compound concentration after 24 hrs; assay type: functional
Procedure, shortened: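 Primary human skin keratinocytes were grown in defined keratinocyte serum-free medium, infected with a postphagocytosis inoculum of 1.5 × 10⁶ to 3.0 × 10⁶ CFU/mg cell protein, then exposed 24 h to increasing extracellular antibiotic concentrations. Change in log10 CFU/mg protein from the inoculum was fitted to a Hill equation with slope 1. E0 and Emax were extrapolated to infinitely low and high concentrations, in total drug mg/liter.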

[11] = tested on: Staphylococcus aureus; experiment: Antimicrobial activity against hospital-acquired methicillin-resistant Staphylococcus aureus ATCC 33592 infected in human THP-1 cells assessed as change in bacterial count after 24 hrs; assay type: functional, organism-based; settings: ATCC 33592, THP-1, 24 h; procedure, shortened: as §3
[12] = tested on: Staphylococcus aureus; experiment: Antimicrobial activity against Panton-valentine leucocidin-positive community-acquired methicillin-resistant Staphylococcus aureus isolate MEH2225605 infected in human THP-1 cells assessed as bacterial count per mg of cell protein at high extracellular compound concentration after 24 hrs at pH 5.5; assay type: functional; procedure, shortened: as §2
[13] = tested on: Staphylococcus aureus; experiment: Antimicrobial activity against methicillin-susceptible Staphylococcus aureus ATCC 11632 infected in human THP-1 cells assessed as change in bacterial count after 24 hrs at pH 7.4; assay type: functional, organism-based; settings: ATCC 11632, THP-1, 24 h; procedure, shortened: as §3
[14] = tested on: Staphylococcus aureus; experiment: Antimicrobial activity against hospital-acquired vancomycin-intermediate Staphylococcus aureus NRS126 infected in human THP-1 cells assessed as bacterial count per mg of cell protein at high extracellular compound concentration after 24 hrs; assay type: functional; procedure, shortened: as §1
[15] = tested on: Staphylococcus aureus; experiment: Antimicrobial activity against methicillin-susceptible Staphylococcus aureus […] infected in human THP-1 cells assessed as change in bacterial count after 24 hrs at pH 5.5; assay type: functional, organism-based; settings: THP-1, 24 h; procedure, shortened: as §3
[16] = tested on: Staphylococcus aureus; experiment: Antimicrobial activity against hospital-acquired vancomycin-intermediate Staphylococcus aureus NRS126 infected in human THP-1 cells assessed as change in bacterial count after 24 hrs at pH 5.5; assay type: functional, organism-based; settings: NRS126, THP-1, 24 h; procedure, shortened: as §3
[17] = tested on: Staphylococcus aureus; experiment: Antimicrobial activity against hospital-acquired vancomycin-resistant Staphylococcus aureus VRS1 infected in human THP-1 cells assessed as bacterial count per mg of cell protein at low extracellular compound concentration after 24 hrs; assay type: functional; procedure, shortened: as §3
[18] = tested on: Staphylococcus aureus; experiment: Antimicrobial activity against methicillin-susceptible Staphylococcus aureus NRS52 infected in human THP-1 cells assessed as change in bacterial count after 24 hrs; assay type: functional, organism-based; settings: NRS52, THP-1, 24 h; procedure, shortened: as §3
[19] = tested on: Staphylococcus aureus; experiment: Antimicrobial activity against hospital-acquired vancomycin-intermediate Staphylococcus aureus NRS18 infected in human THP-1 cells assessed as bacterial count per mg of cell protein at low extracellular compound concentration after 24 hrs at pH 7.4; assay type: functional; procedure, shortened: as §1
[20] = tested on: Staphylococcus aureus; experiment: Antimicrobial activity against hospital-acquired methicillin-resistant Staphylococcus aureus ATCC 33592 infected in human THP-1 cells assessed as change in bacterial count after 24 hrs at pH 7.4; assay type: functional, organism-based; settings: ATCC 33592, THP-1, 24 h; procedure, shortened: as §3
[21] = tested on: Staphylococcus aureus; experiment: Antimicrobial activity against methicillin-susceptible Staphylococcus aureus ATCC 11632 infected in human THP-1 cells assessed as bacterial count per mg of cell protein at low extracellular compound concentration after 24 hrs; assay type: functional; procedure, shortened: as §1

Nc1nc(/C(=N/O)C(=O)N[C@@H]2C(=O)N3C(C(=O)O)=C(/C=C4\CCN([C@@H]5CCNC5)C4=O)CS[C@H]23)ns1 [CEFTOBIPROLE]
log10cfu [1]: 2.48
log10cfu [2]: -1.34
log10cfu [3]: 2.83
EC50 [4]: 0.54 × MIC
log10cfu [5]: -1.02
EC50 [6]: 0.54 × MIC
EC50 [7]: 0.28 ×MIC
log10cfu [8]: 1.04
EC50 [9]: 0.77 ×MIC
log10cfu [10]: 2.04
EC50 [11]: 1.23 µg/mL (≈ 2.3 µM)
log10cfu [12]: -1.02
EC50 [13]: 0.2 × MIC
log10cfu [14]: -1.21
EC50 [15]: 0.41 × MIC
EC50 [16]: 0.77 × MIC
log10cfu [17]: 2.57
EC50 [18]: 0.19 µg/mL (≈ 0.355 µM)
log10cfu [19]: 2.6
EC50 [20]: 0.28 ×MIC
log10cfu [21]: 3.03
